Bioassay records (PubChem BioAssay)
TPT1 inhibitor: inhibitors of Candida albicans tRNA 2'-phosphotransferase TPT1. recombinant caTPT1, FP RNA substrate dephosphorylation. inhibition, % at 5 µM. 0.81% of 300,000 active. AID 1962;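 active means inhibition above the mean of all tested compounds plus 3 SD, set per screening campaign, cut at about 24% in these data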;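 further: plate controls were DMSO alone for no effect and ferristatin control at 100 nM for full effect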
CSN inh: inhibitors of human CSN-mediated cullin deneddylation; 0.38% of 360,000 active; Q92905; Purified CSN, SCF-Nedd8-OG deneddylation, fluorescence polarization; inhibition, % at 12.5 µM; AID 651999;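 active means pattern-corrected inhibition above about 35%, with an unprinted fluorescence ratio check between 0.5 and 1.5, limit read from the data, passing the limit was not always enough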;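 further: 0% = enzyme with substrate and 100% = substrate without enzyme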
Target sequence (Q92905 whole entry, looked up, one chain of several): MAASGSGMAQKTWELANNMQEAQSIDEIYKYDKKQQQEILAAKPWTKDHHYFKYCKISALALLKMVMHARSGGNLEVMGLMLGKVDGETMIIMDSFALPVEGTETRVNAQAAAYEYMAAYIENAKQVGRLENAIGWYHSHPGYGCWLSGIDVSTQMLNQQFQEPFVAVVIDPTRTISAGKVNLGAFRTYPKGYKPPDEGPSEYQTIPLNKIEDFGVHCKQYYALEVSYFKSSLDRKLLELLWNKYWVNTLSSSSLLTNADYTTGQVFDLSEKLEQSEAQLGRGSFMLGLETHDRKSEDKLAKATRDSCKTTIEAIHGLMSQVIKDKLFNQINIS
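Schedule: reaction 90 min, room temperature / Assay system: HEK293T-derived human Csn5 enzyme / Input: Csn5 at 0.24 nM final / Measure: inhibition of Csn5 cleavage, % / Control set: substrate-only high control, full reaction low control / Technique: fluorescence polarization of the substrate / Buffer or medium: Tris/NaCl/DTT buffer, pH 7.5 / Reagent: SCFSkp2-Nedd8OG substrate at 10 nM final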
HNF4A DNA FP: change in binding of human HNF4 alpha to DNA; P41235; 0.3% of 360,000 active; HNF4a-FITC DNA binding, fluorescence polarization, 1 h; AID 1224865; activity change, % at 10 µM; in the data active means activity change above about 30%, passing the limit was not always enough
Rpn11 inh: Rpn11 (human) deubiquitinase inhibition; O00487; human 26S proteasome, Ub4-pepOG fluorescence polarization; 20S core pre-blocked with epoxomicin; inhibition, % at 20 µM; 0.59% of 360,000 active; AID 588493;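 active means inhibition at 20 µM, scaled to each plate's controls, above about 33%, limit read from the data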
Neddyl block: inhibitors of human cullin neddylation; 0.58% of 360,000 active; P61081+Q13564; inhibition, % at 25 µM; AID 651699; TR-FRET cullin neddylation, biochemical; in the data active means inhibition above about 36%
Rin1-Abl PPI inh: human Rin1-Abl interaction inhibition; 0.4% of 360,000 active; P00519+Q13671; TR-FRET Rin1/Abl binding, biochemical; AID 588664; inhibition, % at 7.35 µM; in the data active means inhibition above about 5%, passing the limit was not always enough
Neddyl conf: confirmation of human cullin neddylation inhibitors | shares compounds with Neddyl block | TR-FRET cullin neddylation biochemical assay | calls only at 25 µM | 13% of 1,800 active; in the data active means inhibition above about 40%;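 further: neddylation substrate is the cullin 1 ring ligase complex with SKP2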
* marks the source's active call; other numbers are inactive results; i = inactive; / = no result given; + = active, no number. In the library only some 2.4% were active in any assay of this set; here they are far more common.

SMILES	TPT1 inhibitor	CSN inh	HNF4A DNA FP	Rpn11 inh	Neddyl block	Rin1-Abl PPI inh	Neddyl conf
Cc1cccn2c(/C=N/OCc3cccc(F)c3)c(-c3ccc(Cl)cc3)nc12	0.7	0.1	-0.6	-0.2	47.9*	0.5	i
O=C(NCCN1CCN(c2ccccc2)CC1)c1cccn2c(=O)c3ccccc3nc12	-3.0	-1.1	-5.0	-5.6	30.7	-2.2	/
COc1ccc(CCNC(=O)c2ccc3nc4cc(Cl)ccc4c(=O)n3c2)cc1OC	1.6	3.7	0.4	7.2	38.7*	1.8	i
O=C(/C=C/c1cccc2ccccc12)c1ccncc1	2.5	-15.8	5.1	2.9	6.3	-1.9	/
O=S(=O)(c1ccc2ccccc2c1)N1CCc2ccccc21	/	0.0	1.4	-2.0	-8.3	-1.7	/
O=C(c1cnn2c(C(F)(F)F)cc(-c3ccc4c(c3)OCO4)nc12)N1CCCCC1	-1.2	-3.5	-2.1	-3.7	44.4*	3.1	i
COc1cccc(N(C(=O)c2snc(C(N)=O)c2N)C(C(=O)NCC2CCCO2)c2ccc(F)cc2)c1 (stereo not drawn)	-1.3	1.1	4.5	-3.3	43.6*	-2.9	i
CCC(CC)c1nnc(NC(=O)c2cc([N+](=O)[O-])ccc2N2CCCCC2)s1	0.8	47.2*	-1.0	3.5	-16.3	-1.1	/
Cc1cc(C)n2nc(C(F)(F)F)c(-c3ccccc3)c2n1	-1.3	-2.7	5.5	1.5	-41.2	0.8	/
Cc1noc(C)c1COC(=O)c1ccc(N(C)C)cc1	2.7	-4.3	-2.6	-1.7	19.0	-0.3	/
CCN(C(=O)Cn1cnc2ccccc2c1=O)C1CCS(=O)(=O)C1 (stereo not drawn)	0.8	-1.1	1.9	2.0	1.9	-0.8	/
CN(CC(=O)Nc1ccc(F)cc1)C(=O)c1ccc(OCc2ccccc2)cc1	/	-1.8	3.2	0.4	-11.4	4.6	/
C/C(=N\NC(=O)CNc1cccc(Cl)c1C)C1CC1	-1.1	-5.1	-2.0	0.4	-4.6	2.0	/
COc1ccccc1-c1nnc(N)s1	-1.5	-1.2	3.6	-2.8	41.0*	1.5	i
COC(=O)c1sccc1-n1cccc1C(=O)C(=O)N1CCOCC1	1.2	-8.2	39.7*	-10.4	3.5	-1.8	/
CC(C)(C)NC(=O)C(c1ccccc1)n1c(=O)c(-c2ccccc2)nc2ccccc21 (stereo not drawn)	/	-2.8	4.2	/	42.6*	/	i
CO[C@@H]1CN(C)C(=O)c2cc(NC(=O)NC3CCCCC3)ccc2OC[C@@H](C)N(CCc2ccccc2)C[C@@H]1C	/	-3.9	0.3	/	3.4	/	/
Cc1cccc(C)c1NC(=O)C(C1CC1)n1c(=O)c(-c2ccccc2)nc2ccccc21 (stereo not drawn)	/	-6.3	-0.4	/	54.9*	/	+
COc1cc2c(cc1OC)-c1cc(NC3CCCC3)nc(=O)n1CC2	0.9	-2.6	0.3	6.0	40.9*	-6.5	i
O=C1/C(=C\c2cccc([N+](=O)[O-])c2O)SC(=S)N1Cc1ccccc1	0.0	1.2	-2.5	-1.8	-26.1	-1.6	/
CC(=NO)c1ccc2c(c1)Cc1cc([N+](=O)[O-])ccc1-2	/	3.7	-0.6	-1.1	-23.5	4.1	/
C[C@H](NC(=O)c1ncn2c1c(=O)[nH]c1ccccc12)c1ccccc1	/	4.7	-0.1	-1.8	40.1*	0.1	+
Cc1ccc(C)c(Nc2ccc(C(=O)NCCc3ccccc3)cn2)c1	-0.3	0.8	2.0	-0.6	38.7	-1.0	/
O=S(=O)(Cc1ncc(C(F)(F)F)cc1Cl)c1ccccc1	5.3	-1.3	-5.6	-4.5	1.1	2.6	/
Cc1ccc(/C=N/NC(=O)c2cccc(S(=O)(=O)Nc3cccc(Cl)c3)c2)o1	-1.6	-2.8	-4.9	-0.4	43.4*	3.9	i
COc1cc(O)c(C=NN2C(=O)CSC2=S)c(OC)c1	/	1.7	6.9	29.3	19.1	0.2	/
Cc1ccc(C(=O)N/N=C/c2ccc(N3CCOCC3)cc2)c(C)c1	0.2	-2.9	-1.5	-5.5	40.6*	0.2	i
CCCN1C(=O)/C(=C/c2c(N3CCNC(=O)C3CC(=O)OCC)nc3c(C)cccn3c2=O)SC1=S (stereo not drawn)	137.2*	-78.0	3.2	/	-138.2	-2.7	/
